UPR CHOP act: activators of apoptotic arm of unfolded protein response (CHOP) | CHO-CHOP luciferase reporter, UPR activation, luminescence; percent of tunicamycin response over DMSO baseline | activation, % at 10 µM | hit rate 0.34% among 330,000;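 active = at 10 µM dose, activation of 40% or more, normalized to positive control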;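 also: 100% = tunicamycin at 10 µg/mL and 0% = DMSO alone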
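Test system: CHO-CHOP cells, stable luciferase reporter of PERK-eIF2a-CHOP signalling | Quantity: 500 CHO-CHOP cells per well | Buffer or medium: F12 plus 10% serum | Compound dosing: 10 µM single point, 0.5% DMSO | Schedule: 6 h compound treatment, 37 °C | Signal: Luciferase luminescence | Control set: Tunicamycin high control, DMSO low control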
XBP1 UPR activ: activators of adaptive arm of unfolded protein response (XBP1). CHO-XBP1 luciferase reporter, IRE1-XBP1 UPR activation, luminescence; percent of tunicamycin response, DMSO as zero. activation, % at 20 µM. hit rate 0.33% among 330,000;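 active = versus positive control, 20 µM dose yields 30% or more activation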;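 also: 100% = tunicamycin at 10 µg/mL and 0% = DMSO only wells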
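Material: CHO-XBP1 cells stably carrying IRE1-XBP1-driven luciferase reporter / Amount: 1000 cells per well / Compound: 20 µM, 1% DMSO / Times: 6 h treatment, 37 °C / Detection: luciferase luminescence / Measure: % activation of reporter signal versus tunicamycin and DMSO controls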
Mdm2-MdmX inh: human Mdm2/MdmX binding inhibition | SaOS-2 split-luciferase Mdm2/MdmX complementation, luminescence | hit rate 3% among 330,000 | inhibition, % at 8 µM | O15151+Q00987 | AID 485346;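 active = inhibition of at least 50% at 8 µM in the primary screen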
Target sequence (O15151 whole entry, looked up): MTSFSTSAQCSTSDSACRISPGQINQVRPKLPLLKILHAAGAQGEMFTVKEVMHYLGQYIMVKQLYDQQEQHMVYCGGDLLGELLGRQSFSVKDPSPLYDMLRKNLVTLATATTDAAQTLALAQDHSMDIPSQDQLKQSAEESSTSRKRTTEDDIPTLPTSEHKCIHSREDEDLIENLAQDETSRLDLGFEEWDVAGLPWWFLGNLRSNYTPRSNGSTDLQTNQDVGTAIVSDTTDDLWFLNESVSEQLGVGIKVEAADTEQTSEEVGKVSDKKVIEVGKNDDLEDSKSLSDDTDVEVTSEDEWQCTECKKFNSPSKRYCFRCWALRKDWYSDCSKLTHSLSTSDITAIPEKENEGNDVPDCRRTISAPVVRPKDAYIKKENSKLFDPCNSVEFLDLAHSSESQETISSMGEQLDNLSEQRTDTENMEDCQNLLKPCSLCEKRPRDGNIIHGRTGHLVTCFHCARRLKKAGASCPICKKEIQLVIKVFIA
Target sequence (Q00987 whole entry, looked up): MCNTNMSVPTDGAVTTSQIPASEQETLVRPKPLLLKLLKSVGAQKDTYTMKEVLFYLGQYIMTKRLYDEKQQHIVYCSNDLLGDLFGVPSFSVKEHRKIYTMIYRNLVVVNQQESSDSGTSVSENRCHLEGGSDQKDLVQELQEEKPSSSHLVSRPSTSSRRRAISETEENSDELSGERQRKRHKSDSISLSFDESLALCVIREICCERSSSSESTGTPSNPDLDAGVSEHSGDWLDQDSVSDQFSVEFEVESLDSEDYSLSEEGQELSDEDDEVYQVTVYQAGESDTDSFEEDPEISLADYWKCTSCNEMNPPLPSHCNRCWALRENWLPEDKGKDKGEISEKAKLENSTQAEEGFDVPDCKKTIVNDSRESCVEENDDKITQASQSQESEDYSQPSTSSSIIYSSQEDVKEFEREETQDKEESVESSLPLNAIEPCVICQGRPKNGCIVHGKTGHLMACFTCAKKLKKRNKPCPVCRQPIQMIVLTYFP
Beta cell apopt: blocks beta cell apoptosis | hit rate 0.8% among 300,000 | AID 435005 | protection from apoptosis, % (concentration not given with the values) | INS-1E cytokine-induced death, ATP luminescence, 48 h; percent of positive-control rescue, neutral wells zero;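 active = Every replicate reaches about 75%, or at least half do and their mean reaches it too, limit read from the data; inconclusive = At least half of replicates reach the limit but their mean does not; inactive = Under half of replicates reach the limit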;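 also: 0% = cytokine-treated negative control wells and 100% = positive control rescue; higher means more ATP so stronger rescue from cytokine killing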
T cruzi inh: blocks replication of Trypanosoma cruzi. hit rate 1.4% among 300,000. inhibition, % (concentration not given with the values). AID 1885. T. cruzi beta-gal in NIH3T3, luminescence, 90 h;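 active = mean inhibition across valid replicates above about 55%, limit read from the data; inconclusive = mean below that limit but half or more replicates reach it; inactive = mean below it, under half of replicates reach it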;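 also: signal also drops with host cell toxicity which is not excluded here; 0% = plate median of DMSO wells and 100% = zero luminescence signal; higher percent means less beta-gal luminescence so fewer parasites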
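compound dosing = single 50 nL compound addition per well in DMSO | material = NIH/3T3 host cells with β-galactosidase reporter T. cruzi | input = 5,000 host fibroblasts per well | timing = ≥90 h infection period, 3 h prior cell attachment | read-out basis = percent inhibition of parasite-derived β-gal signal | detection = GalScreen β-gal luminescence, detergent lysis, 60 min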
CSC inhib: blocks cancer stem cells | cancer stem cell-like cells viability, luminescence | inhibition, % at 7.5 µM | hit rate 1.1% among 300,000 | AID 2717; in the data active = inhibition above about 75%; inconclusive = no clear call, values can overlap the other calls; tested in HMLE shEcad cells
Mdm2 MdmX conf: confirmation of human Mdm2/MdmX interaction inhibitors | shares compounds with Mdm2-MdmX inh | Mdm2-MdmX binding, luminescent assay | inhibition, % at 8 µM | hit rate 55% among 10,000 | AID 489028; in the data active = inhibition above about 40%
Full FLuc ctr: inhibits full-length luciferase, flagging false Mdm2/MdmX hits | shares compounds with Mdm2-MdmX inh | inhibition, % at 8 µM | hit rate 77% among 6,200 | AID 504607 | SaOS-2 full-length luciferase counterscreen, luminescence;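 active = mean inhibition at 8 µM reaching about 37%, which flags the compound as non-specific, limit read from the data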;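 also: p53-null SaOS-2 cells with luciferase driven by a doxycycline-inducible promoter; compound on cells about two nights before reading with doxycycline added after day one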
Active calls of the source: *; u = inconclusive; x = not tested or not shown. Hits are enriched below; roughly 5% of the tested compounds scored in any of these assays.

SMILES	UPR CHOP act	XBP1 UPR activ	Mdm2-MdmX inh	Beta cell apopt	T cruzi inh	CSC inhib	Mdm2 MdmX conf	Full FLuc ctr
COc1ccccc1/C=N/Nc1cc(C)nc2ccc(C)cc12	0	-2	-38	-1	4	57	x	x
CCC(=O)Nc1cc(ON=C(C)C)cc([N+](=O)[O-])c1	x	x	x	-5	-6	-4	x	x
CCOc1cc(CNCCO)cc(Br)c1OCc1ccccc1	-2	-1	17	27	22	19	x	x
CCN(CC)S(=O)(=O)c1ccc(N/N=C(\C)c2ccc(OC)cc2O)nc1	0	12	57*	97*	52	48	32	x
COc1ccc(-n2ncc3c(N4CCN(c5cccc(C)c5C)CC4)ncnc32)cc1	2	0	77*	15	13	-5	21	x
CCCc1cc(C(=O)N/N=C/c2ccc(CC)s2)c2ccccc2n1	-1	0	63*	12	-33	x	65*	40*
COc1ccc(N(CC(=O)NC2CCCC2)C(=O)c2ccc(C)s2)c(OC)c1	-1	-2	-11	-4	5	-7	x	x
C=CCNC(=S)N/N=C/c1cn(-c2ccccc2)nc1-c1ccc(OC)cc1	4	2	51*	4	-2	-8	16	x
CC1CCc2nc(NC(=O)c3ccc(S(=O)(=O)N4CCCc5ccccc54)cc3)sc2C1 (stereo not drawn)	11	-1	58*	18	61*	5	12	x
Cc1c(-c2ccncc2)oc2ccc(Br)cc2c1=O	2	5	-21	-4	3	-5	x	x
CCOc1ccccc1NC(=O)c1ccc(Cl)c(NC(=O)CC(c2ccccc2)c2ccccc2)c1	-2	-6	7	11	50	-8	x	x
N/C(=N\OC(=O)N1CCOCC1)c1ccc(Cl)cc1	0	1	92*	-1	29	-2	61*	148*
CN(CCc1ccccn1)Cc1ccc(Cl)cc1Cl	0	0	1	-2	44	-22	x	x
CCCn1c(SCC(=O)c2[nH]c(C)c(C(C)=O)c2C)n[nH]c1=O	0	-1	7	-2	-9	-15	x	x
Cc1cc2c(cc1C)N(Cc1ccc(Cl)cc1)C1=NCCCN12	0	-2	56*	4	27	6	39	90*
CC(=O)Nc1ccc(S(=O)(=O)N(C)CC(=O)OCC(=O)c2ccc3c(c2)NC(=O)CO3)cc1	-2	1	1	-3	x	10	x	x
CCN1CCN(c2cc(C(C)C)nc3c(-c4ccccc4)c(C)nn23)CC1	3	-3	55*	3	6	-4	28	x
Nc1ccc(-c2cc(-c3ccc(N)cc3)nc(-c3ccccc3)n2)cc1	3	3	15	-2	8	-1	x	x
CCCc1cc(N2CCCC2)n2nc(C)c(-c3ccccc3)c2n1	1	0	29	21	-11	x	x	x
CC1(C)Cc2ccccc2C2=NNC(=O)C2=N1	6	4	86*	-27	50	25	65*	29
COc1ccc(-c2nc(NC(=O)C3=NN(c4cccc(C)c4)C(=O)CC3)sc2C)cc1	-2	0	16	7	2	0	x	x
O=C1Nc2ccccc2N(O)N1c1cc(-c2ccccc2)[nH]n1	1	1	-21	-7	-5	-12	x	x
O=C1/C(=C/c2ccc(O)c([N+](=O)[O-])c2)SC(=S)N1Cc1ccccc1	-1	0	62*	23	-15	x	45*	71*
CN1CCN(CCCNC(=O)c2ccc3c(Cl)c4c(nc3c2)CCCC4)CC1	1	1	76*	-1	2	-18	42*	58*
COc1cc(C(=O)Nc2ccn(C)n2)ccc1OC(F)F	2	2	8	-4	x	x	x	x
COc1cc(-c2noc(C)c2C#CC2(O)CCCCC2)cc(OC)c1OC	-1	4	61*	-5	12	8	43*	84*

Screening results (PubChem)
